# Assays:
# Interstitial collagenase [1] = molecular target: T1, Interstitial collagenase (Homo sapiens, UniProt P03956); assay: Inhibition of collagenase-1 (Matrix metalloprotease-1)
# T1 sequence (P03956 whole entry): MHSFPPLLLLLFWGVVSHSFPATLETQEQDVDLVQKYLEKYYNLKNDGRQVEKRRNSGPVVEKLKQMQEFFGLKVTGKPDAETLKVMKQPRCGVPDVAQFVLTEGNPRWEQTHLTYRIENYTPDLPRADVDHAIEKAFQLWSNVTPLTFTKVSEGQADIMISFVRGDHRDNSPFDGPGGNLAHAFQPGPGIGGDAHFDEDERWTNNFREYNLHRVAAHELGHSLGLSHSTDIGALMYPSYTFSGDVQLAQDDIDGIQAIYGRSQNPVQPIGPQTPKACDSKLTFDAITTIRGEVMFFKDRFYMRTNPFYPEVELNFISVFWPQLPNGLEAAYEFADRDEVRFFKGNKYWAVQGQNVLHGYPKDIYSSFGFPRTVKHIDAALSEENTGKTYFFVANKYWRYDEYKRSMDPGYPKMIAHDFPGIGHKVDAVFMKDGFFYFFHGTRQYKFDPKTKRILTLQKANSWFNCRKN
# Stromelysin-1 [2] = molecular target: T2, Stromelysin-1 (Homo sapiens, UniProt P08254); assay: Inhibition of Matrix Metalloprotease-3
# How it was run: (§1)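 Stromelysin-1, recombinant human C-terminally truncated form, used at 10 nM final. Conditions: room temperature; Hepes 20 mM, CaCl₂ 5 mM, Brij35 0.02%, cysteine 0.5 mM; inhibitor in degassed methanol (2% final) preincubated 3 min. Reaction started with quenched-fluorescence substrate Mca-PLGL-Dpa-AR-NH₂ (10 μM final), read at ex 330/em 430 nm every minute for 30 min. IC50 came from rate fit v_i = v_0/(1+[I]/IC50).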
# Matrilysin = molecular target: T3, Matrilysin (Homo sapiens, UniProt P09237); assay: Inhibition of matrilysin (Matrix metalloprotease-7)
# T3 sequence (P09237 whole entry): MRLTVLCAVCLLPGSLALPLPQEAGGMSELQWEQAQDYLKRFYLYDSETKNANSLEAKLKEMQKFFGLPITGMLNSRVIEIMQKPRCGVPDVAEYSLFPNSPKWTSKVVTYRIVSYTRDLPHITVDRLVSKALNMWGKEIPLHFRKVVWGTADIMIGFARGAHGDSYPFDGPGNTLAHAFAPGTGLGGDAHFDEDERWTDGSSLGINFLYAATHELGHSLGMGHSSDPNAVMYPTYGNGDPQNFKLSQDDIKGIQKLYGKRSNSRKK
# How it was run: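 Matrilysin (recombinant C-terminally truncated human) at 0.5 nM final, room temperature, in buffer of 20 mM Hepes, 5 mM CaCl₂, 0.02% Brij35, 0.5 mM cysteine. Inhibitor was added from degassed methanol (2% final) with 3 min preincubation, then 10 μM quenched-fluorescence Mca-PLGL-Dpa-AR-NH₂ substrate. Fluorescence (ex 330/em 430 nm) was read once a minute for 30 min; IC50 came from v_i = v_0/(1+[I]/IC50).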
# Interstitial collagenase [3] = molecular target: T1, Interstitial collagenase; assay: Inhibition of Matrix Metalloprotease-1
# How it was run: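 Recombinant C-terminally truncated human collagenase-1 at 10 nM final, in 20 mM Hepes, 5 mM CaCl₂, 0.02% Brij35, 0.5 mM cysteine at room temperature. Inhibitor was added in degassed methanol (2% final), then 3 min later 10 μM Mca-Pro-Leu-Gly-Leu-Dpa-Ala-Arg-NH₂. Fluorescence (ex 330/em 430 nm) was read each minute for 30 min; IC50 was fitted as v_i = v_0/(1+[I]/IC50).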
# [4] = molecular target: T4, Matrix metalloproteinase-9 (Homo sapiens, UniProt P14780); assay: Inhibition of Matrix Metalloprotease-9
# How it was run: (§2)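 Gelatinase-B, a recombinant C-terminally truncated form expressed in Pichia pastoris, used at 2 nM final. Buffer was 20 mM Hepes, 5 mM CaCl₂, 0.02% Brij35, 0.5 mM cysteine, at room temperature. Inhibitor in degassed methanol (2% final) was added 3 min before 10 μM Mca-Pro-Leu-Gly-Leu-Dpa-Ala-Arg-NH₂. Fluorescence at 330/430 nm was logged per minute for 30 min; IC50 was fitted to v_i = v_0/(1+[I]/IC50).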
# [5] = molecular target: T4, Matrix metalloproteinase-9; assay: Inhibition of gelatinase-B (Matrix metalloprotease-9); design: species or system Komagataella pastoris; how it was run: as §2
# Stromelysin-1 [6] = molecular target: T2, Stromelysin-1; assay: Inhibition of stromelysin (Matrix metalloprotease-3); how it was run: as §1
# Stromelysin-1 [7] = molecular target: T2, Stromelysin-1; assay: Inhibition of stromelysin-1; how it was run: as §1
# T4 sequence (P14780 whole entry, the tested form may be a part): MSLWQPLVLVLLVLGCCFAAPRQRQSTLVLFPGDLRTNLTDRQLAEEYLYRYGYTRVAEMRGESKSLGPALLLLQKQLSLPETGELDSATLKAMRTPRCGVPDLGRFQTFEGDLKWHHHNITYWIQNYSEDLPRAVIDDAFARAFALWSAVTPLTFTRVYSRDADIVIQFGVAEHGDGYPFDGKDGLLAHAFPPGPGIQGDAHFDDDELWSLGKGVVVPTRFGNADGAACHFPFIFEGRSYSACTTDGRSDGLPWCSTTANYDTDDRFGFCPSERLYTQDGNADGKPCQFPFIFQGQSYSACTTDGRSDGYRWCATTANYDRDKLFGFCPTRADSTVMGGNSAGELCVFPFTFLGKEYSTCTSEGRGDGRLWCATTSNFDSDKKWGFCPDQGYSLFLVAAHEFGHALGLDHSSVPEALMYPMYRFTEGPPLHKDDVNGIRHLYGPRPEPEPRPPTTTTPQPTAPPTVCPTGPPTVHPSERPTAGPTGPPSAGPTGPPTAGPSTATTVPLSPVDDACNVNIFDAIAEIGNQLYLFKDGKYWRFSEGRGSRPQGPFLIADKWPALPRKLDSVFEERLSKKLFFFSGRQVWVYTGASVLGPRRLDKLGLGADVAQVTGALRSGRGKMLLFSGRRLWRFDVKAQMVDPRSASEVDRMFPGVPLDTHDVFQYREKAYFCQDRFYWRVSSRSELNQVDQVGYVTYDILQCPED
# T2 sequence (P08254 whole entry, the tested form may be a part): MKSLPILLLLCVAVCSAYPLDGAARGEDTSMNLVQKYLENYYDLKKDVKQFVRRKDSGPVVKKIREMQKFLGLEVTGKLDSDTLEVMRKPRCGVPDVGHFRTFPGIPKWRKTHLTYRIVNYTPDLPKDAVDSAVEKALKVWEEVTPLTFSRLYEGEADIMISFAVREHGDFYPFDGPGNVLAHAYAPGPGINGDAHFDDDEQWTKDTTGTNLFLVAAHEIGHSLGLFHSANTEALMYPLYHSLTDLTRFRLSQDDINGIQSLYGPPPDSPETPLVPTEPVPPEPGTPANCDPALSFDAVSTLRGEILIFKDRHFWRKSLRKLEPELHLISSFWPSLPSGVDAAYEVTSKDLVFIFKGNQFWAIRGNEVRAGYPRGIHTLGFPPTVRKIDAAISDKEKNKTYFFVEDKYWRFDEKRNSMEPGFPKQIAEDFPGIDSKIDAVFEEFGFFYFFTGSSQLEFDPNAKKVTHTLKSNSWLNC
SMILES,IC50 (Interstitial collagenase [1]),IC50 (Stromelysin-1 [2]),IC50 (Matrilysin),IC50 (Interstitial collagenase [3]),IC50 [4],IC50 [5],IC50 (Stromelysin-1 [6]),IC50 (Stromelysin-1 [7])
CCCCCCN1C(=O)[C@H](Cc2cccnc2)NC(=O)[C@H]1CS,2 µM,,,,,,,
O=C1N[C@@H](CS)C(=O)N(CC2CCCCC2)[C@H]1CC1CCCCC1,0.047 µM,2.91 µM,0.59 µM,0.047 µM,0.121 µM,0.113 µM,2.3 µM,
CCCCN1C(=O)[C@H](CS)NC(=O)[C@@H]1Cc1ccccc1,,19 µM,,0.319 µM,2.36 µM,,,
O=C1N[C@H](CS)C(=O)N(CC2CCCCC2)[C@@H]1CC1CCCCC1,14 µM,,> 40 µM,,,> 40 µM,,> 40 µM
CCCCCCCCN1C(=O)[C@H](Cc2cccnc2)NC(=O)[C@H]1CS,10 µM,,,,,,,
COc1ccc(CN2C(=O)[C@H](CS)NC(=O)[C@@H]2Cc2ccccc2)cc1,,4.04 µM,,0.064 µM,2.36 µM,,,
O=C1N[C@@H](CS)C(=O)N(Cc2ccc3ccccc3n2)[C@H]1CC1CCCCC1,,2.4 µM,,0.035 µM,0.087 µM,,,
COc1ccc(CN2C(=O)[C@H](CS)NC(=O)[C@@H]2CC2CCCCC2)cc1,,3.8 µM,,0.03 µM,0.079 µM,,,
O=C1N[C@H](CS)C(=O)N(CC2CCCCC2)[C@H]1CC1CCCCC1,2.6 µM,,> 40 µM,,,7 µM,> 40 µM,
O=C1N[C@@H](CS)C(=O)N(CC2CCCCC2)[C@@H]1CC1CCCCC1,,,4.8 µM,,,12 µM,,> 40 µM
CCCC[C@H]1C(=O)N[C@@H](CS)C(=O)N1CC1CCCCC1,,3.4 µM,,0.22 µM,0.37 µM,,,
